According to ChEMBL document CHEMBL1139407, “Pyridyl and thiazolyl bisamide CSF-1R inhibitors for the treatment of cancer” (Bioorg Med Chem Lett, 2008):

Assays:
[1] = Clearance in rat at 3 mg/kg, iv and 10 mg/kg, po; type: ADME, organism-based; settings: in vivo
[2] = target: Epidermal growth factor receptor (Homo sapiens) (UniProt P00533); assay: Inhibition of EGFR assessed as residual enzyme activity at 1 uM
[3] = Volume of distribution at steady state in rat at 3 mg/kg, iv and 10 mg/kg, po; type: ADME, organism-based; settings: in vivo, read-out: Vdss
[4] = Bioavailability in rat at 3 mg/kg, iv and 10 mg/kg, po; type: ADME, organism-based; settings: in vivo
[5] = target: Hepatocyte growth factor receptor (Homo sapiens) (UniProt P08581); assay: Inhibition of Met assessed as residual enzyme activity at 1 uM
[6] = target: Mitogen-activated protein kinase 1 (Homo sapiens) (UniProt P28482); assay: Inhibition of MAPK1 assessed as residual enzyme activity at 1 uM
[7] = target: Mast/stem cell growth factor receptor Kit (Homo sapiens) (UniProt P10721); assay: Inhibition of cKit assessed as residual enzyme activity at 1 uM
[8] = target: RAF proto-oncogene serine/threonine-protein kinase (Homo sapiens) (UniProt P04049); assay: Inhibition of cRaf assessed as residual enzyme activity at 1 uM
[9] = target: Tyrosine-protein kinase Fyn (Homo sapiens) (UniProt P06241); assay: Inhibition of Fyn assessed as residual enzyme activity at 1 uM
[10] = target: Tyrosine-protein kinase HCK (Homo sapiens) (UniProt P08631); assay: Inhibition of Hck assessed as residual enzyme activity at 1 uM
[11] = target: Tyrosine-protein kinase JAK2 (Homo sapiens) (UniProt O60674); assay: Inhibition of JAK2 assessed as residual enzyme activity at 1 uM
[12] = target: Inhibitor of nuclear factor kappa-B kinase subunit beta (Homo sapiens) (UniProt O14920); assay: Inhibition of IKK-beta assessed as residual enzyme activity at 1 uM
[13] = target: T1, Macrophage colony-stimulating factor 1 receptor (Homo sapiens, UniProt P07333); assay: Inhibition of CSF1R assessed as residual enzyme activity at 1 uM
[14] = target: Proto-oncogene tyrosine-protein kinase Src (Homo sapiens) (UniProt P12931); assay: Inhibition of Src assessed as residual enzyme activity at 1 uM
[15] = target: Ephrin type-A receptor 2 (Homo sapiens) (UniProt P29317); assay: Inhibition of EphA2 assessed as residual enzyme activity at 1 uM
[16] = test system: NIH3T3; assay: Antiproliferative activity against mouse 3T3 cells expressing human CSF1R after 72 hrs by Celltiter assay; type: functional
In short: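 3T3 cells engineered with human full-length CSF-1R, seeded in phenol red-free DMEM with 0.05% BSA and incubated overnight. Treated with DMEM containing 80 ng/ml M-CSF plus insulin, transferrin and selenium at multiple compound concentrations. […] Growth read by MTS-type CellTiter 96 Aqueous One after 72 h.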

[17] = target: Receptor-type tyrosine-protein kinase FLT3 (Homo sapiens) (UniProt P36888); assay: Inhibition of Flt3 assessed as residual enzyme activity at 1 uM
[18] = target: Fibroblast growth factor receptor 1 (Homo sapiens) (UniProt P11362); assay: Inhibition of FGFR1 assessed as residual enzyme activity at 1 uM
[19] = target: T1, Macrophage colony-stimulating factor 1 receptor; assay: Inhibition of CSF1R
[20] = Half life in rat at 3 mg/kg, iv and 10 mg/kg, po; type: ADME, organism-based; settings: in vivo
[21] = target: Platelet-derived growth factor receptor beta (Homo sapiens) (UniProt P09619); assay: Inhibition of PDGFRbeta assessed as residual enzyme activity at 1 uM
[22] = target: Angiopoietin-1 receptor (Homo sapiens) (UniProt Q02763); assay: Inhibition of Tie2 assessed as residual enzyme activity at 1 uM
[23] = target: Serine/threonine-protein kinase pim-1 (Homo sapiens) (UniProt P11309); assay: Inhibition of Pim-1 assessed as residual enzyme activity at 1 uM
[24] = test system: Mus musculus; assay: Inhibition of phosphorylated CSF1R level in 3T3/CSF1R mutant cells xenografted nude mouse at 50 mg/kg, po after 6 hrs by ELISA; type: functional
In short: (§1)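 3T3 cells expressing constitutively active human mutant full-length CSF-1R (301–969) were implanted subcutaneously at 5 × 10⁶ cells in female nude mice and grown to tumors >250 mm³. After dosing, tumors were assayed for pCSF-1R by ELISA, and plasma was sampled for drug levels.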

[25] = target: Glycogen synthase kinase-3 beta (Homo sapiens) (UniProt P49841); assay: Inhibition of GSK3-beta assessed as residual enzyme activity at 1 uM
[26] = target: Insulin-like growth factor 1 receptor (Homo sapiens) (UniProt P08069); assay: Inhibition of IGF1-R assessed as residual enzyme activity at 1 uM
[27] = target: Cyclin-dependent kinase 2 (Homo sapiens) (UniProt P24941); assay: Inhibition of CDK2/cyclinA assessed as residual enzyme activity at 1 uM
[28] = test system: Mus musculus; assay: Inhibition of phosphorylated CSF1R level in 3T3/CSF1R mutant cells xenografted nude mouse at 50 mg/kg, po after 2 hrs by ELISA; type: functional; in short: as §1
[29] = target: Insulin receptor (Homo sapiens) (UniProt P06213); assay: Inhibition of insulin receptor assessed as residual enzyme activity at 1 uM
[30] = target: Vascular endothelial growth factor receptor 2 (Homo sapiens) (UniProt P35968); assay: Inhibition of KDR assessed as residual enzyme activity at 1 uM

T1 sequence (P07333 whole entry): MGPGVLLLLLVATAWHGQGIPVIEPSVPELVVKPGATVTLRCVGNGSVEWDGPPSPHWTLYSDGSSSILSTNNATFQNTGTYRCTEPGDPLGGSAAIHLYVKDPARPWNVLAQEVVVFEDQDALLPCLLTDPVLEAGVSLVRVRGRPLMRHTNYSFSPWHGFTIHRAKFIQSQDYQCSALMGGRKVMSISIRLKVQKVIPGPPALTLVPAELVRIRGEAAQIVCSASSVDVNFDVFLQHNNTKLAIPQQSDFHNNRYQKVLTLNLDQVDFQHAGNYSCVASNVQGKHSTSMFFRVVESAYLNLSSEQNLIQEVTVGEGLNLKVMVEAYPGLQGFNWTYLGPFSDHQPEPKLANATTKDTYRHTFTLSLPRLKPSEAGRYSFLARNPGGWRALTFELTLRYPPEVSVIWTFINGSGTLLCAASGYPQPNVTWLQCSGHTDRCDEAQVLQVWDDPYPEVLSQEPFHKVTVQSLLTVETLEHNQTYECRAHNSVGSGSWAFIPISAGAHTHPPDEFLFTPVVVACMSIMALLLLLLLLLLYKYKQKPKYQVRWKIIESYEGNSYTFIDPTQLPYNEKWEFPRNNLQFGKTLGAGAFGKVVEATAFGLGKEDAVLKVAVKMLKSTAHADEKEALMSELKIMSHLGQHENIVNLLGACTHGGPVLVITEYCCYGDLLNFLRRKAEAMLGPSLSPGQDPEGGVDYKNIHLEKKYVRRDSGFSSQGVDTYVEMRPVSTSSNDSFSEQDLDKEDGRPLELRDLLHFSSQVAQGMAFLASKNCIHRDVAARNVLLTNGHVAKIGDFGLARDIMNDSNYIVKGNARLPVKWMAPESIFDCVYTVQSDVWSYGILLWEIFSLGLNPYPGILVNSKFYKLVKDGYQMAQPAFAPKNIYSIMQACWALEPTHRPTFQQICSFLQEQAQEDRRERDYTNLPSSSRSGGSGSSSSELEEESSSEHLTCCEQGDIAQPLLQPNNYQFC
Sequence of Glycogen synthase kinase-3 beta (Homo sapiens) (P49841 whole entry, looked up): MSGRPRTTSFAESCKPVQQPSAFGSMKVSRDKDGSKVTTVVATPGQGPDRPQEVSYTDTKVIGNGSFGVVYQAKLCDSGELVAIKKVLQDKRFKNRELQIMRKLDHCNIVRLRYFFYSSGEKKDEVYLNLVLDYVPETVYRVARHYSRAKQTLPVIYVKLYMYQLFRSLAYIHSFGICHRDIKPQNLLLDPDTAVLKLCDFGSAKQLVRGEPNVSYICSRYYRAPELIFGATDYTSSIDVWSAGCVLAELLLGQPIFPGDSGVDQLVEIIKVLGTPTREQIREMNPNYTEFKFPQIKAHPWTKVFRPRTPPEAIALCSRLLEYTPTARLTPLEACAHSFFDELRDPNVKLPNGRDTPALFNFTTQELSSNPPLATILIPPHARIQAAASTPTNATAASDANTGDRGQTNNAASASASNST
Sequence of Platelet-derived growth factor receptor beta (Homo sapiens) (P09619 whole entry): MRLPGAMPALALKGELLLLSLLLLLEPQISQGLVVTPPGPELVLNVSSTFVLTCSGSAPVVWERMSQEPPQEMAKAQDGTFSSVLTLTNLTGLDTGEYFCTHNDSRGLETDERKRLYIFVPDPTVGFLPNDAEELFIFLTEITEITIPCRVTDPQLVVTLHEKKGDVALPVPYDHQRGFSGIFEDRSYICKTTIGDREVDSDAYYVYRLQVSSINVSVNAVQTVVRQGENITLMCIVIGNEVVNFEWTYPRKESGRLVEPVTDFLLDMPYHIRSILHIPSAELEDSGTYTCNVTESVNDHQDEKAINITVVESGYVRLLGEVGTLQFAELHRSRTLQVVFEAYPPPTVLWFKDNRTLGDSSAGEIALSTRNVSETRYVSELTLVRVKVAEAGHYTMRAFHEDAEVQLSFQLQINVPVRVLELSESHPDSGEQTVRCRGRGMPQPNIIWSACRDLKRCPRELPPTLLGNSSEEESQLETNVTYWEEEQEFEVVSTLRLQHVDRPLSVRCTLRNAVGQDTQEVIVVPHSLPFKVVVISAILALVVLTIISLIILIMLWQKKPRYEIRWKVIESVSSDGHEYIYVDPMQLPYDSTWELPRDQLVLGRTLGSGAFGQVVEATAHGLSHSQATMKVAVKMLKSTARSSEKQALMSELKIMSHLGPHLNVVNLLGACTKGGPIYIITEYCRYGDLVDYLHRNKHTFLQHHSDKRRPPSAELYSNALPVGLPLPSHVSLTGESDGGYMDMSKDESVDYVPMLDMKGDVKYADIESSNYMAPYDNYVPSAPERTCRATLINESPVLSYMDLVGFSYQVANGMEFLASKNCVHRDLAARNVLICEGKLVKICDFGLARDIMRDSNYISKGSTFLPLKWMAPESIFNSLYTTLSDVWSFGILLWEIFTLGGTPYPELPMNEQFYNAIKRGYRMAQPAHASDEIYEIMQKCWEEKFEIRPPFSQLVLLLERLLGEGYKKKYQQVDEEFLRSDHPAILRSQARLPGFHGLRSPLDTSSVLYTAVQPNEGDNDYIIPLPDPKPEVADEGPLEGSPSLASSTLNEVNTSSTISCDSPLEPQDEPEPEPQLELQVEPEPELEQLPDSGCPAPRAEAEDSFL
Sequence of Angiopoietin-1 receptor (Homo sapiens) (Q02763 whole entry): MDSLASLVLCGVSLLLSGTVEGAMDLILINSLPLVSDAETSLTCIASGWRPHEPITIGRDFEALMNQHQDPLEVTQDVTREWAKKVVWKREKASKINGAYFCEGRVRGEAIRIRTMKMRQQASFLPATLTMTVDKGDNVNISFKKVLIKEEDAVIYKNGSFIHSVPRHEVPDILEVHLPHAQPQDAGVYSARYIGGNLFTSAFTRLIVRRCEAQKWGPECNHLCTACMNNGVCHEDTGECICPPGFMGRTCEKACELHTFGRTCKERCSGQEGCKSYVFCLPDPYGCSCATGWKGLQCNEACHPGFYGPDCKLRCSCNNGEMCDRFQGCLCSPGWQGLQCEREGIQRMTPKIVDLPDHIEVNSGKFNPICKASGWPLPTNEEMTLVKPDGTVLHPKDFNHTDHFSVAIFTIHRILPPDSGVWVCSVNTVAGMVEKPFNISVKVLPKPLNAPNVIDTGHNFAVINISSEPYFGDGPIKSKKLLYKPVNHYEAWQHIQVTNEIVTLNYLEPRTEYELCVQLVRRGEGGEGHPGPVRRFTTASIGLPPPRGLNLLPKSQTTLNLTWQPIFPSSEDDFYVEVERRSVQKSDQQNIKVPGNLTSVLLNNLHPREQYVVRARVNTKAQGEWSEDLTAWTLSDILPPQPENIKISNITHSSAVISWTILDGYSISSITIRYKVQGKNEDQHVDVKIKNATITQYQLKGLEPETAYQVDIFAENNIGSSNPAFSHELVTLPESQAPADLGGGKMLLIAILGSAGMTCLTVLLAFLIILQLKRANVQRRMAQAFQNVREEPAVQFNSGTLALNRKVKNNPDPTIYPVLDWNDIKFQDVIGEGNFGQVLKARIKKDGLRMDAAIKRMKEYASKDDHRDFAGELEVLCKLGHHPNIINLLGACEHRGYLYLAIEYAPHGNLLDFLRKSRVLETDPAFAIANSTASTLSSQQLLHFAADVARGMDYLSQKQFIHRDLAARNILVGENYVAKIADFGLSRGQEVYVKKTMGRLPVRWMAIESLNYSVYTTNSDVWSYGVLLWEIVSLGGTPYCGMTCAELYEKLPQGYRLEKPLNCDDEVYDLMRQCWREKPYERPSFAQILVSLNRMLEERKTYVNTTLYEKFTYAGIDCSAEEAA
Sequence of Epidermal growth factor receptor (Homo sapiens) (P00533 whole entry): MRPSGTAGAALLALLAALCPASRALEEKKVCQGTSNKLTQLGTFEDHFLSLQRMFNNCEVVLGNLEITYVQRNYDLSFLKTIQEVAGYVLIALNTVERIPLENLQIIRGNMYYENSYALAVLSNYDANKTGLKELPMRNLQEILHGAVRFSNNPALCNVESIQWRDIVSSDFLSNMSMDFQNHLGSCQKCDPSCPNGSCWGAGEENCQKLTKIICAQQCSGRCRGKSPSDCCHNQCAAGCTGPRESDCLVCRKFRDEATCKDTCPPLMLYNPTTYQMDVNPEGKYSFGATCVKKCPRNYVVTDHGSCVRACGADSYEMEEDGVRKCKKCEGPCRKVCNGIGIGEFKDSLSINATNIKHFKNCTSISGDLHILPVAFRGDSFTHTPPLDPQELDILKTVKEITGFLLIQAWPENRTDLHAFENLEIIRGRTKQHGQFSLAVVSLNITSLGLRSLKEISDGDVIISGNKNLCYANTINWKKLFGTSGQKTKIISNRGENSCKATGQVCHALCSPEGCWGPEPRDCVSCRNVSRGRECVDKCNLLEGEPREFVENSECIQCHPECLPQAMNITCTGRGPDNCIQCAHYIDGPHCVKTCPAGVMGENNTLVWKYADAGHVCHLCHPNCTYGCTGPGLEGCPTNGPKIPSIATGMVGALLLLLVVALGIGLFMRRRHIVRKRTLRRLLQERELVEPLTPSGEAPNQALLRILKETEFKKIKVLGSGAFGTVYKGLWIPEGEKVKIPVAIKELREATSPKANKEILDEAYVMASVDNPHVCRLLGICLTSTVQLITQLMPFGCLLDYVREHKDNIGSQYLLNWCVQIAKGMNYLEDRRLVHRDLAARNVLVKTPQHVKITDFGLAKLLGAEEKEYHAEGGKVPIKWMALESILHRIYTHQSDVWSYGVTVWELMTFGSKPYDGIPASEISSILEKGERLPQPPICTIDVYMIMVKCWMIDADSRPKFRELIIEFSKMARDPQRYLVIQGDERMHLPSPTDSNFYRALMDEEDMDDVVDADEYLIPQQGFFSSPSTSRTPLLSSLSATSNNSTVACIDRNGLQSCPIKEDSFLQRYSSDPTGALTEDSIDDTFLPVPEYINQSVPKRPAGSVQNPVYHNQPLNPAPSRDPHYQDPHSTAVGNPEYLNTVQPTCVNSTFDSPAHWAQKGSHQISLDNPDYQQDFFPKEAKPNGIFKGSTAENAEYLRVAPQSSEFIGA

Cc1ncc(NC(=O)c2cc(NC(=O)c3cccc(C(F)(F)F)c3)ccc2Cl)s1
clearance [1]: 13 mL/min/kg | Activity [2]: 118% | Vd [3]: 1.1 L/kg | bioavailability [4]: 62% | Activity [5]: 109% | Activity [6]: 116% | Activity [7]: 57% | Activity [8]: 9% | Activity [9]: 7% | Activity [10]: 6% | Activity [11]: 112% | Activity [12]: 112% | Activity [13]: 1% | Activity [14]: 10% | Activity [15]: 5% | Activity [16]: 0.05 µM | Activity [17]: 114% | Activity [18]: 111% | IC50 [19]: 7 nM | half-life [20]: 1.2 h | Activity [21]: 45% | Activity [22]: 111% | Activity [23]: 116% | inhibition in vivo at 50 mg/kg [24]: 35% | Activity [25]: 91% | Activity [26]: 107% | Activity [27]: 95% | inhibition in vivo at 50 mg/kg [28]: 70% | Activity [29]: 108% | Activity [30]: 10%
